# Source: ChEMBL document CHEMBL1139471, “Antitumor polycyclic acridines. 17. Synthesis and pharmaceutical profiles of pentacyclic acridinium salts designed to destabilize telomeric integrity” (J Med Chem, 2005)
# Key:
# [1] = Inhibition of telomerase by TRAP assay; design: species or system Homo sapiens
# [2] = Growth inhibition of NCI60 cell panel; assay type: functional; details: Homo sapiens
# In short: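 NCI 60 human tumor cell panel with a 2-day drug exposure; mean GI50 reported.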
# [3] = Selectivity index, ratio of mean GI50 for NCI60 cell panel to IC50 for telomerase; assay type: functional, Homo sapiens
# In short: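 Selectivity index calculated as mean GI50 (NCI 60 panel, 2-day exposure) divided by the telomerase IC50 from the TRAP assay.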
# [4] = Aqueous solubility at 25 degC; assay type: physicochemical; details: water
# [5] = Stability in RPMI tissue culture medium at 37 degC after 72 hrs; assay type: ADME
# In short: (§1)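 Drug at 10 μM in RPMI containing 10% FBS without cells, held at 37 °C up to 72 h. Monitored by absorbance at λmax and spectrum shape, and by HPLC of aliquots for loss of parent and appearance of new peaks. LC-MS run on the 72 h sample.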
# [6] = Metabolic stability in Sprague-Dawley rat liver microsomes assessed as drug remaining after 4 hrs
# [7] = system: A549; assay: Stability in RPMI tissue culture medium at 37 degC incubated with human A549 cells at 0.5 uM after 72 hrs; assay type: ADME, cell-based; details: a549, 72 h
# In short: (§2)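 A549 or MCF-7 cells seeded at 5 × 10^5 per flask and attached overnight in RPMI with 10% serum at 37 °C. Medium then replaced with medium containing 0.5 μM drug. Medium sampled in triplicate at 0, 24, 48 and 72 h, deproteinized with acetonitrile. Isocratic C18 HPLC, fluorescence detection ex 483/em 543 nm. Drug peak height given as % of time zero; mean and SD of two flasks.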
# [8] = Stability in RPMI tissue culture medium at 37 degC at 10 uM after 72 hrs; assay type: ADME; in short: as §1
# [9] = system: Liver microsomes; assay: Metabolic stability in Sprague-Dawley rat liver microsomes at 2 uM after 4 hrs; assay type: ADME, Microsome
# In short: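 Pooled male Sprague-Dawley rat liver microsomes (0.5 mg/mL protein) in 100 mM potassium phosphate pH 7.4 with 5 mM MgCl2 and 1 mM NADPH. Drug at 2 μM final, diluted from a DMSO stock, incubated 4 h at 37 °C. Stopped with cold acetonitrile, then reverse-phase C18 HPLC of the parent peak. Controls: P450-null human lymphoblast microsomes for protein binding; DF 203 for microsomal activity.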
# [10] = Stability in RPMI tissue culture medium at 37 degC incubated with human MCF7 cells at 0.5 uM after 72 hrs; assay type: ADME, cell-based; details: read-out: Stability; in short: as §2
SMILES,IC50 [1] [µM],GI50 [2] [µM],Selectivity index [3],also measured
CN1c2ccccc2-c2c3c1cccc3c1ccccc1[n+]2C.[I-],0.38,1.29,3.4,–
COS(=O)(=O)[O-].Cc1cc2c3c([n+](C)c4ccc(F)cc4c3c1)-c1cc(F)ccc1N2C,0.33,13.2,40,solubility [4]: 5000 µM; Stability [5]: Stable; remaining at 4 h [6]: 81%
COS(=O)(=O)[O-].Cc1ccc2c(c1)-c1c3c(cc(C)cc3c3cc(C)ccc3[n+]1C)N2C,0.25,0.41,1.8,–
CC(=O)OCCCc1cc2c3c([n+](C)c4ccc(/C=C/C(=O)N5CCOCC5)cc4c3c1)-c1ccccc1N2C.[I-],0.38,27.5,72.4,Activity [7]: Not Active; Activity [8]: Not Active
COc1cc2c3c([n+](C)c4ccccc4c3c1)-c1ccc(/C=C/C(=O)N3CCN(C(C)=O)CC3)cc1N2C,–,93.3,–,–
COC(=O)/C=C/c1ccc2c(c1)c1cccc3c1c([n+]2C)-c1ccccc1N3C,0.2,–,–,–
COc1cc2c3c([n+](C)c4ccccc4c3c1)-c1ccc(/C=C/C(=O)N3CCOCC3)cc1N2C.[I-],2.18,43.7,2,–
CN1c2ccccc2-c2c3c1cc(/C=C/C(=O)N1CCOCC1)cc3c1cc(Cl)ccc1[n+]2C,–,12,–,–
CN1c2ccccc2-c2c3c1cccc3c1cc(/C=C/C(=O)N3CCOCC3)ccc1[n+]2C.[I-],0.37,68,183,solubility [4]: 1000 µM; Stability [5]: Stable; Activity [9]: 66%
CC(=O)OCCCc1ccc2c(c1)N(C)c1cc(CCCOC(C)=O)cc3c1c-2[n+](C)c1ccccc31.[I-],2.3,3.31,1.45,–
CC(=O)OCCCc1cc2c3c([n+](C)c4ccc(CCCOC(C)=O)cc4c3c1)-c1ccccc1N2C.[I-],3.22,3.8,1.2,–
COC(=O)/C=C/c1ccc2c(c1)N(C)c1cc(OC)cc3c1c-2[n+](C)c1ccccc31,> 1,4.58,–,–
COC(=O)CCc1ccc2c(c1)c1cccc3c1c([n+]2C)-c1ccccc1N3C,3.02,–,–,–
COc1cc2c3c([n+](C)c4ccc(/C=C/C(=O)N5CCOCC5)cc4c3c1)-c1ccccc1N2C,–,9.33,–,–
CC(=O)Nc1ccc2c3cccc4c3c([n+](C)c2c1)-c1ccccc1N4C.[I-],0.38,12,31.6,"Stability [5]: Stable; remaining at 72 h, 0.5 µM [10]: 43%; remaining at 4 h [6]: 69%"
